In ChEMBL document CHEMBL1145462, “In vivo pharmacodynamic activity of the glycopeptide dalbavancin” (Antimicrob Agents Chemother, 2007):

What was measured:
Staphylococcus aureus [1] = experiment: Bactericidal activity against […] Staphylococcus aureus ATCC 29213 infected neutropenic Swiss ICR mouse thigh infection model assessed as drug level causing 1-log reduction of bacterial count at 10 mg/kg, ip dosed every 72 hrs; assay type: functional; conditions: route intraperitoneal
How it was run: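 Neutropenic thigh-infected mice were treated ip starting 2 h post-infection for 144 h, with doses given q24h or q72h. Thigh CFU were fitted to a sigmoid Hill Emax model by nonlinear least squares. The dose giving a 1-log10 reduction versus start-of-therapy counts was derived from the fit, together with the free-drug 24-h AUC/MIC.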

Streptococcus pneumoniae [2] = experiment: AUC/MIC ratio of Streptococcus pneumoniae 1199 infected neutropenic mouse thigh infection model at 0.40 mg/kg, ip administered every 24 hrs by static effect experiment; assay type: functional; conditions: dose 0.4 mg/kg; route intraperitoneal
Streptococcus pneumoniae [3] = experiment: AUC/MIC ratio of Streptococcus pneumoniae 1329 infected neutropenic mouse thigh infection model at 0.90 mg/kg, ip administered every 24 hrs by static effect experiment; assay type: functional; conditions: dose 0.9 mg/kg; route intraperitoneal
Staphylococcus aureus [4] = experiment: AUC/MBC ratio of Staphylococcus aureus ATCC 25923 infected neutropenic mouse thigh infection model at 42.7 mg/kg, ip administered every 24 hrs by static effect experiment; assay type: functional; conditions: route intraperitoneal
Staphylococcus aureus [5] = experiment: AUC/MBC ratio of Staphylococcus aureus 33591 infected neutropenic mouse thigh infection model at 22.3 mg/kg, ip administered every 24 hrs by static effect experiment; assay type: functional; conditions: route intraperitoneal
Staphylococcus aureus [6] = experiment: AUC/MIC ratio of Staphylococcus aureus 31005 infected neutropenic mouse thigh infection model at 67.7 mg/kg, ip administered every 72 hrs by static effect experiment; assay type: functional; conditions: route intraperitoneal
Staphylococcus aureus [7] = experiment: AUC/MBC ratio of methicillin-resistant Staphylococcus aureus infected neutropenic mouse thigh infection model at 43 mg/kg, ip administered every 72 hrs by static effect experiment; assay type: functional; conditions: route intraperitoneal
Staphylococcus aureus [8] = experiment: AUC/MIC ratio of methicillin-resistant Staphylococcus aureus infected neutropenic mouse thigh infection model at 45.3 mg/kg, ip administered every 24 hrs by 1-log killing experiment; assay type: functional; conditions: route intraperitoneal
Staphylococcus aureus [9] = experiment: AUC/MBC ratio of methicillin-resistant Staphylococcus aureus infected neutropenic mouse thigh infection model at 62 mg/kg, ip administered every 72 hrs by 1-log killing experiment; assay type: functional; conditions: route intraperitoneal
Staphylococcus aureus [10] = experiment: AUC/MBC ratio of Staphylococcus aureus Smith infected neutropenic mouse thigh infection model at 95 mg/kg, ip administered every 72 hrs by 1-log killing experiment; assay type: functional; conditions: route intraperitoneal
Streptococcus pneumoniae [11] = experiment: AUC/MIC ratio of Streptococcus pneumoniae 1293 infected neutropenic mouse thigh infection model at 0.65 mg/kg, ip administered every 24 hrs by 2-log killing experiment; assay type: functional; conditions: route intraperitoneal
Streptococcus pneumoniae [12] = experiment: AUC/MIC ratio of Streptococcus pneumoniae 1329 infected neutropenic mouse thigh infection model at 1.45 mg/kg, ip administered every 24 hrs by 2-log killing experiment; assay type: functional; conditions: route intraperitoneal
Staphylococcus aureus [13] = experiment: AUC/MIC ratio of Staphylococcus aureus ATCC 25923 infected neutropenic mouse thigh infection model at 60 mg/kg, ip administered every 24 hrs by 2-log killing experiment; assay type: functional; conditions: route intraperitoneal
Staphylococcus aureus [14] = experiment: AUC/MIC ratio of Staphylococcus aureus Smith infected neutropenic mouse thigh infection model at 148 mg/kg, ip administered every 72 hrs by 2-log killing experiment; assay type: functional; conditions: route intraperitoneal
Staphylococcus aureus [15] = experiment: AUC/MBC ratio of Staphylococcus aureus 33591 infected neutropenic mouse thigh infection model at 114 mg/kg, ip administered every 72 hrs by 2-log killing experiment; assay type: functional; conditions: route intraperitoneal
Streptococcus pneumoniae [16] = experiment: AUC/MIC ratio of Streptococcus pneumoniae ATCC 10813 infected neutropenic mouse thigh infection model at 0.71 mg/kg, ip administered every 72 hrs by static effect experiment; assay type: functional; conditions: route intraperitoneal
Streptococcus pneumoniae [17] = experiment: AUC/MIC ratio of Streptococcus pneumoniae 1329 infected neutropenic mouse thigh infection model at 1.18 mg/kg, ip administered every 24 hrs by 1-log killing experiment; assay type: functional; conditions: route intraperitoneal
Staphylococcus aureus [18] = experiment: AUC/MBC ratio of Staphylococcus aureus 307109 infected neutropenic mouse thigh infection model at 37 mg/kg, ip administered every 72 hrs by 2-log killing experiment; assay type: functional; conditions: route intraperitoneal
Streptococcus pneumoniae [19] = experiment: Bactericidal activity against penicillin-susceptible Streptococcus pneumoniae ATCC 10813 infected neutropenic Swiss ICR mouse thigh infection model assessed as drug level causing 1-log reduction of bacterial count at 1.26 mg/kg, ip dosed every 36 hrs; assay type: functional; conditions: route intraperitoneal
Staphylococcus aureus [20] = experiment: Bactericidal activity against […] Staphylococcus aureus ATCC 29213 infected neutropenic Swiss ICR mouse thigh infection model assessed as drug level causing 1-log reduction of bacterial count at 15 mg/kg, ip dosed every 36 hrs; assay type: functional; conditions: route intraperitoneal
Streptococcus pneumoniae [21] = experiment: Bactericidal activity against penicillin-susceptible Streptococcus pneumoniae ATCC 10813 infected neutropenic Swiss ICR mouse thigh infection model assessed as drug level causing 1-log reduction of bacterial count at 0.71 mg/kg, ip dosed every 72 hrs; assay type: functional; conditions: route intraperitoneal
How it was run: (§1)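 Neutropenic mice (cyclophosphamide ip 150 mg/kg day −4, 100 mg/kg day −1, then every 48 h) received 0.1 ml log-phase inoculum per thigh under halothane. Intraperitoneal dalbavancin started 2 h later and was given for 6 days at q12h, q24h, q36h or q72h, two mice per regimen. Thigh CFU were counted at 144 h. Endpoint doses relative to start-of-therapy counts came from Hill-model nonlinear regression and are expressed per 24 h.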

[22] = Cmax in bacterial pathogen-infected neutropenic Swiss ICR mouse thigh infection model at 2.5 mg/kg, ip; assay type: ADME, organism-based; parameters: dose 2.5 mg/kg, route intraperitoneal; conditions: in vivo
How it was run: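 Single-dose serum PK in thigh-infected neutropenic mice; intraperitoneal dalbavancin (0.2 ml/dose) at 2.5–80 mg/kg. Blood from groups of three mice at 0.5–96 h by retroorbital aspiration; plasma level by Bacillus subtilis microbiologic assay (detection limit 0.10 mg/liter). Noncompartmental analysis; AUC by trapezoidal rule from mean concentrations, extrapolated to infinity.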

[23] = Cmax in bacterial pathogen-infected neutropenic Swiss ICR mouse thigh infection model at 5 mg/kg, ip; assay type: ADME, organism-based; parameters: dose 5 mg/kg, route intraperitoneal; conditions: in vivo
How it was run: (§2)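 Thigh-infected neutropenic mice received single intraperitoneal doses (2.5, 5, 10, 20, 40, 80 mg/kg; 0.2 ml/dose). Blood was drawn by retroorbital aspiration from groups of three mice at 0.5, 1, 2, 4, 6, 24, 48, 72 and 96 h. Plasma levels were measured by microbiologic assay with Bacillus subtilis (detection limit 0.10 mg/liter). Noncompartmental analysis was used: half-life by linear least-squares regression, AUC by trapezoidal rule.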

Mus musculus = experiment: AUC in bacterial pathogen-infected neutropenic Swiss ICR mouse thigh infection model at 10 mg/kg, ip; assay type: ADME, organism-based; parameters: dose 10 mg/kg, route intraperitoneal; conditions: in vivo; how it was run: as §2
[24] = Half life in bacterial pathogen-infected neutropenic Swiss ICR mouse thigh infection model at 40 mg/kg, ip; assay type: ADME, organism-based; parameters: dose 40 mg/kg, route intraperitoneal; conditions: in vivo; how it was run: as §2
Streptococcus pneumoniae [25] = experiment: Bactericidal activity in ip dosed penicillin-susceptible Streptococcus pneumoniae ATCC 10813 infected neutropenic mouse thigh infection model assessed as reduction of colony count after 48 hrs by time kill study; assay type: functional, Thigh muscle
How it was run: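 Neutropenic mice with thigh infection treated 2 h post-inoculation with single ip doses of 0.625, 1.25, 2.5, 5 or 10 mg/kg. Two mice per time point, sampled 0.5–96 h, with untreated controls. Thighs processed for CFU, reported as mean ± standard deviation log10 CFU/thigh.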

Streptococcus pneumoniae [26] = experiment: Bactericidal activity against penicillin-susceptible Streptococcus pneumoniae ATCC 10813 infected neutropenic Swiss ICR mouse thigh infection model assessed as drug level causing 2-log reduction of bacterial count at 2.3 mg/kg, ip dosed every 12 hrs; assay type: functional; conditions: route intraperitoneal; how it was run: as §1

CN[C@H]1C(=O)N[C@@H]2Cc3ccc(cc3)Oc3cc4cc(c3O[C@@H]3O[C@H](C(=O)O)[C@@H](O)[C@H](O)[C@H]3NC(=O)CCCCCCCCC(C)C)Oc3ccc(cc3Cl)[C@@H](O)[C@@H]3NC(=O)[C@H](NC(=O)[C@@H]4NC(=O)[C@@H](NC2=O)c2cc(cc(O)c2Cl)Oc2cc1ccc2O)c1ccc(O)c(c1)-c1c(O[C@H]2O[C@H](CO)[C@@H](O)[C@H](O)[C@@H]2O)cc(O)cc1[C@@H](C(=O)NCCCN(C)C)NC3=O [DALBAVANCIN]
Activity (Staphylococcus aureus [1]): 31
RatioAUC/MIC (Streptococcus pneumoniae [2]): 16
RatioAUC/MIC (Streptococcus pneumoniae [3]): 18
Ratio (Staphylococcus aureus [4]): 52
Ratio (Staphylococcus aureus [5]): 46
RatioAUC/MIC (Staphylococcus aureus [6]): 223
Ratio (Staphylococcus aureus [7]): 35.3
RatioAUC/MIC (Staphylococcus aureus [8]): 452
Ratio (Staphylococcus aureus [9]): 48.8
Ratio (Staphylococcus aureus [10]): 78
RatioAUC/MIC (Streptococcus pneumoniae [11]): 25.9
RatioAUC/MIC (Streptococcus pneumoniae [12]): 26.7
RatioAUC/MIC (Staphylococcus aureus [13]): 289
RatioAUC/MIC (Staphylococcus aureus [14]): 254
Ratio (Staphylococcus aureus [15]): 94
RatioAUC/MIC (Streptococcus pneumoniae [16]): 1.4
RatioAUC/MIC (Streptococcus pneumoniae [17]): 23.5
Ratio (Staphylococcus aureus [18]): 14.6
Activity (Streptococcus pneumoniae [19]): 1.53
Activity (Staphylococcus aureus [20]): 36
Activity (Streptococcus pneumoniae [21]): 0.77
Cmax [22]: 7400 ng/mL
Cmax [23]: 29000 ng/mL
AUC (Mus musculus): 579 µg·h/mL
half-life [24]: 10.4 h
Activity (Streptococcus pneumoniae [25]): 4
Activity (Streptococcus pneumoniae [26]): 3.5
